What all share (assay type): functional
For assay [1], the species on record is Homo sapiens. Briefly: Compound was evaluated for nitric oxide release (stimulate nitric oxide synthase) in human plasma.
For assay [2], the system named is Rattus norvegicus. Briefly: Percent inhibition of paw volume increase in carrageenan-induced rat after a dose of 120 mg/kg was administered and observed after 4 hours of incubation.
Assay [3] can be described thus: Antiaggregatory effect against arachidonic acid induced platelet aggregation from the human platelet rich plasma(PRP) in the presence of oxyhemoglobin (HbO2). In outline:
(§1)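 Human citrated blood spun at 200g for 20 min to give PRP. Compound or DMSO (maximum 0.5%) added 10 min before arachidonic acid (0.5-1 mM, chosen to give 85-95% of maximal aggregation). Oxyhaemoglobin 40 µM final added 12 min before the activator. Light transmission read for 5 min at 37 °C with stirring. […] Mean ± SEM, n = 5.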

Assay [4] has as its system Rattus norvegicus. The assay can be described thus: Percent inhibition of paw volume increase in carrageenan-induced rat after a dose of 120 mg/kg was administered and observed after 6 hours of incubation.
Assay [5] is filed under the species Homo sapiens. The assay can be described thus: Percent ibuprofen detected after 6 hr incubation in human plasma. In outline: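 Compound (0.0438 µmol) in 5 µL acetonitrile added to 495 µL human plasma at 37 °C and incubated 6 h. Diluted with acetonitrile containing 0.1% TFA and centrifuged (9600g, 15 min). […] Expressed as %, mean ± SEM.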
Assay [6] relates to Rattus norvegicus. Briefly: Alcerogenic property after intragastric administration to conscious rats for 6 hrs. In outline:
(§2)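 Male Wistar rats (180-200 g), fasted 24 h with water allowed, groups of n = 6. […] Killed 6 h after dosing. Stomachs opened along the lesser curvature and examined under a stereomicroscope. Each haemorrhagic lesion was scored by greatest length (<1 mm = 1; 1-2 mm = 2; >2 mm = length in mm). Summed as lesion index, mean ± SEM.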

The species entered for assay [7] is Homo sapiens. The assay can be described thus: Percent ibuprofen detected after 2 hr incubation in acidic medium (pH=1) […]. Summed up: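 Compound (0.25 mM) in acetonitrile added to HCl solution at pH 1, 37 °C, incubated 2 h.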
Assay [8] deals with Rattus norvegicus. The assay can be described thus: Percent inhibition of paw volume increase in carrageenan-induced rat after a dose of 40 mg/kg was administered and observed after 6 hours of incubation.
Assay [9] concerns Rattus norvegicus. Briefly: Percent inhibition of paw volume increase in carrageenan-induced rat after a dose of 40 mg/kg was administered and observed after 4 hours of incubation.
The subject of assay [10] is Rattus norvegicus. The assay can be described thus: Ulcerogenic property after intragastric administration to conscious rats for 6 hrs. In outline:
as §2

Assay [11] can be described thus: Antiaggregatory effect against arachidonic acid induced platelet aggregation from the human platelet rich plasma(PRP) in the presence of oxyheamoglobin(HbO2, 40 uM). In outline: as §1
Assay [12] has as its system Rattus norvegicus. The assay can be described thus: Ulcerogenic property after intragastric administration to conscious rats after 6 hours of incubation. In outline:
as §2

In general, inhibition in vivo refers to the drop in the measured response relative to a control, in per cent. A higher inhibition in vivo goes with a response far below the control. A word on the IC50: it is the point on the concentration scale where inhibition reaches its midpoint. `CC(C)Cc1ccc(C(C)C(=O)OCCCO[N+](=O)[O-])cc1` (stereo not given): in the assay listed under Homo sapiens [1], the “NO2- (mol/mol)” value was determined as 3.2%. The inhibition in vivo at 120 mg/kg in the assay with Rattus norvegicus [2] was found to be 41.8%; with Rattus norvegicus [4], 40%. Moreover, the concentration for half-maximal inhibition (IC50) in assay [3] is 57.5 µM. The Ibuprofen is on record as 27.1% in the assay listed under Homo sapiens [5] and 22.3% in the assay filed under Homo sapiens [7]. This compound also came in with a Lesion index in the assay with Rattus norvegicus [6] of 0.7 mm.

As for `CCCOC(=O)C(C)c1ccc(CC(C)C)cc1` (stereo not given), the inhibition in vivo at 40 mg/kg in the assay with Rattus norvegicus [8] was 49.6%; in the assay with Rattus norvegicus [9], 37.6%. The Lesion index in the assay on Rattus norvegicus [10] turned out to be 3.8 mm. Moreover, the Ibuprofen in the assay listed under Homo sapiens [5] is on record as 22.9%; in the assay listed under Homo sapiens [7], 11.7%.

As for `CC(C)Cc1ccc(C(C)C(=O)OCCCOc2no[n+]([O-])c2S(=O)(=O)c2ccccc2)cc1` (stereo not given), in the assay listed under Homo sapiens [1], the “NO2- (mol/mol)” value is on record as 34.7%. The IC50 in assay [11] is 2.69 µM. Moreover, the Lesion index in the assay on Rattus norvegicus [12] turned out to be 0 mm. The inhibition in vivo at 40 mg/kg in the assay with Rattus norvegicus [8] came to 41.5%; in the assay on Rattus norvegicus [9] it was 37.4%. For the same compound, the Ibuprofen in the assay listed under Homo sapiens [5] is recorded as 46.8%; in the assay listed under Homo sapiens [7] it was 12.9%.

In the case of `CC(C)Cc1ccc(C(C)C(=O)OCCCOc2nonc2Sc2ccccc2)cc1` (stereo not given), the inhibition in vivo at 120 mg/kg with Rattus norvegicus [2] turned out to be 48.3%; in the assay with Rattus norvegicus [4], 54.4%. In the assay on Rattus norvegicus [10], the Lesion index came out at 1.3 mm. The Ibuprofen amounted to 8.9% in the assay listed under Homo sapiens [5] and 6.1% in the assay listed under Homo sapiens [7].

Regarding `CC(C)Cc1ccc(C(C)C(=O)OCCCOc2no[n+]([O-])c2Sc2ccccc2)cc1` (stereo not given), the “NO2- (mol/mol)” value in the assay filed under Homo sapiens [1] is listed as 9.5%. Moreover, the figures for the inhibition in vivo at 120 mg/kg in the assay on Rattus norvegicus [2] and in the assay on Rattus norvegicus [4] were 40.7% and 36.2%, respectively. The compound further showed a Lesion index in the assay on Rattus norvegicus [10] of 0 mm. Moreover, the results for the Ibuprofen in the assay listed under Homo sapiens [5] and in the assay filed under Homo sapiens [7] were 35.6% and 6.5%, respectively.

On to `CC(C)Cc1ccc(C(C)C(=O)OCCCOc2nonc2S(=O)(=O)c2ccccc2)cc1` (stereo not given), for which the inhibition in vivo at 40 mg/kg in the assay with Rattus norvegicus [8] came out at 63.3%; with Rattus norvegicus [9], 52.8%. In the assay on Rattus norvegicus [10], the Lesion index was determined as 5.7 mm. Also, the Ibuprofen is given as 26% in the assay filed under Homo sapiens [5] and 13% in the assay listed under Homo sapiens [7].

Values taken from ChEMBL document CHEMBL1134631 (J Med Chem, 2001).
